Assay [1] has as its target Aurora kinase B (Homo sapiens) (UniProt Q96GD4). The experiment in a line: Inhibition of recombinant human N-terminal His6-tagged Aurora B (1 to 344 residues) expressed in Escherichia coli assessed as remaining activity at 10 uM using LRRLSLGLRRLSLGLRRLSLGLRRLSLG as substrate incubated for 30 mins in presence of [gamma-33P]ATP by filter binding method relative to control.

Assay [2] addresses Ephrin type-B receptor 3 (Homo sapiens) (UniProt P54753). Briefly: Inhibition of recombinant human N-terminal His6-tagged EPHB3 (561 to 998 residues) expressed in Escherichia coli assessed as remaining activity at 1 uM using Poly(Glu, Tyr) as substrate incubated for 30 mins in presence of [gamma-33P]ATP by filter binding method relative to control. Put shortly: (§1)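 Panel assays were run for 30 min at 21 °C, within the linear range for time and enzyme. […] Results are percent activity remaining relative to compound-free control, averaged from triplicate ± S.D.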

Assay [3] concerns the target Dual specificity mitogen-activated protein kinase kinase 1 (Homo sapiens) (UniProt Q02750). The experiment in a line: Inhibition of recombinant human MKK1 (2 to 393 residues) expressed in Escherichia coli assessed as remaining activity at 1 uM using MBP as substrate incubated for 30 mins in presence of [gamma-33P]ATP by filter binding method relative to control. Put shortly: (§2)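 Kinase panel run robotically at 21 °C for 30 min, linear in time and enzyme. […] Compound tested at 1 or 10 µM. Activity given as percentage of incubations without compound, mean of triplicates ± S.D.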

The target in assay [4] is Mitogen-activated protein kinase 13 (Homo sapiens) (UniProt O15264). Briefly: Inhibition of recombinant human GST-tagged P38delta (1 to 365 residues) expressed in Escherichia coli assessed as remaining activity at 1 uM using MBP as substrate incubated for 30 mins in presence of [gamma-33P]ATP by filter binding method relative to control. The essentials: as §2
In assay [5] the target is Protein kinase C zeta type (Homo sapiens) (UniProt Q05513). The experiment in a line: Inhibition of recombinant human N-terminal His6-tagged PKCzeta (2 to 592 residues) expressed in baculovirus infected Sf21 cells assessed as remaining activity at 1 uM using ERMRPRKRQGSVRRV as substrate incubated for 30 mins in presence of [gamma-33P]ATP by filter binding method relative to control.

In assay [6] the target is Serine/threonine-protein kinase PLK1 (Homo sapiens) (UniProt P53350). Briefly: Inhibition of recombinant human N-terminal His6-tagged PLK1 (1 to 603 residues) expressed in baculovirus infected Sf21 cells assessed as remaining activity at 1 uM using ISDELMDATFADQEAKKK as substrate incubated for 30 mins in presence of [gamma-33P]ATP by filter binding method relative to control. The essentials: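 Radiometric panel assay run robotically at 21 °C for 30 min, linear in time and enzyme. […] Activity is expressed as percentage of the compound-omitted control, averaged from triplicates ± S.D.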

In assay [7] the target is Ribosomal protein S6 kinase alpha-1 (Homo sapiens) (UniProt Q15418). Briefly: Inhibition of recombinant human N-terminal His6-tagged RSK1 (1 to 735 residues) expressed in baculovirus infected Sf21 cells assessed as remaining activity at 1 uM using KKLNRTLSVA as substrate incubated for 30 mins in presence of [gamma-33P]ATP by filter binding assay relative to control.
For assay [8], the target named is Ephrin type-B receptor 3 (Homo sapiens) (UniProt P54753). Briefly: Inhibition of recombinant human N-terminal His6-tagged EPHB3 (561 to 998 residues) expressed in Escherichia coli assessed as remaining activity at 10 uM using Poly(Glu, Tyr) as substrate incubated for 30 mins in presence of [gamma-33P]ATP by filter binding method relative to control. The essentials: as §1

In assay [9] the target is Insulin-like growth factor 1 receptor (Homo sapiens) (UniProt P08069). The experiment in a line: Inhibition of recombinant human N-terminal His6-tagged IGF1R (954 to 1367 residues) expressed in baculovirus infected Sf21 cells assessed as remaining activity at 10 uM using KKKSPGEYVNIEFG as substrate incubated for 30 mins in presence of [gamma-33P]ATP by filter binding method relative to control. Put shortly:
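Radiometric kinase panel run robotically at room temperature (21 °C) for 30 min, linear in time and enzyme. […] Activity is expressed as percent of control without compound, from triplicate determinations ± S.D.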

The target of assay [10] is Inhibitor of nuclear factor kappa-B kinase subunit epsilon (Homo sapiens) (UniProt Q14164). Briefly: Inhibition of recombinant human N-terminal GST-tagged IKKepsilon (1 to 716 residues) expressed in baculovirus infected Sf21 cells assessed as remaining activity at 10 uM using MBP as substrate incubated for 30 mins in presence of [gamma-33P]ATP by filter binding method relative to control. Put shortly: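 Incubation was 30 min at room temperature (21 °C) under conditions linear with time and enzyme amount. Activity is reported as percent of control lacking compound, triplicate mean ± S.D.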

Assay [11] concerns the target Phosphatidylinositol 4-phosphate 3-kinase C2 domain-containing subunit beta (Homo sapiens) (UniProt O00750). Briefly: Inhibition of PI3KC2beta (unknown origin) assessed as remaining activity at 1 uM using phosphatidylinositol as substrate incubated for 30 mins in presence of ATP relative to control. Put shortly: (§3)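 PI3KC2β assayed with 20 μM phosphatidylinositol, 0.2 mM ATP, 2 mM MgCl2, in Tris/HCl pH 7.5 with CHAPS, 30 min at room temperature. Stopped with EDTA, product detected by time-resolved FRET competition with PtdIns3P–biotin and SGK PX domain. Activity as % of no-compound control, triplicate.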

The target is the same in assay [12]. The experiment in a line: Inhibition of PI3KC2beta (unknown origin) assessed as remaining activity at 10 uM using phosphatidylinositol as substrate incubated for 30 mins in presence of ATP relative to control. Put shortly: as §3
The subject of another assay is MEF. The experiment in a line: Inhibition of mTORC2 in serum starved MEF cells assessed as reduction IGF1-stimulated AKT phosphorylation at Thr308 residue at 100 to 1000 nM incubated for 20 mins by immunoblot analysis. It counts as cell-based. The note with it: Mus musculus, dose 100-1000 nM. The essentials: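 Serum withdrawn 16 h. Inhibitor or vehicle given 30 min before stimulation with 50 ng/ml IGF-1 for 20 min. Lysed in Tris lysis buffer and immunoblotted for Akt Thr308 phosphorylation with ECL detection. Applies to HEK-293 and to wild-type, Rictor, Sin1 or mLST8 knockout MEFs. Three independent experiments.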

Assay [13] has as its target Mitogen-activated protein kinase; ERK1/ERK2 (Homo sapiens) (UniProt P27361+P28482). The experiment in a line: Inhibition of ERK1/2 in serum starved/PMA-stimulated HEK293 cells assessed as reduction in ERK1/2 phosphorylation at T202/Y204 residues at 1 uM incubated for 30 mins by immunoblot analysis. It counts as cell-based.
The next assay deals with mTORC2 (Homo sapiens) (UniProt P42345+Q6R327+Q9BVC4+Q9BPZ7). The conditions noted are these: HEK293, dose 30-1000 nM, time 30.0 min.
For the next assay, the target named is mTORC1 (Homo sapiens) (UniProt P42345+Q8N122+Q9BVC4). The conditions noted are these: HEK293, dose 30-1000 nM, time 30.0 min.

Calls of active or inactive are those of the source. The rule behind the calls is not given here.

This note sets out measurements from ChEMBL document CHEMBL5678799 (Biochem J, 2009).

Sequence of Ephrin type-B receptor 3 (Homo sapiens) (P54753 whole entry, the tested form may be a part): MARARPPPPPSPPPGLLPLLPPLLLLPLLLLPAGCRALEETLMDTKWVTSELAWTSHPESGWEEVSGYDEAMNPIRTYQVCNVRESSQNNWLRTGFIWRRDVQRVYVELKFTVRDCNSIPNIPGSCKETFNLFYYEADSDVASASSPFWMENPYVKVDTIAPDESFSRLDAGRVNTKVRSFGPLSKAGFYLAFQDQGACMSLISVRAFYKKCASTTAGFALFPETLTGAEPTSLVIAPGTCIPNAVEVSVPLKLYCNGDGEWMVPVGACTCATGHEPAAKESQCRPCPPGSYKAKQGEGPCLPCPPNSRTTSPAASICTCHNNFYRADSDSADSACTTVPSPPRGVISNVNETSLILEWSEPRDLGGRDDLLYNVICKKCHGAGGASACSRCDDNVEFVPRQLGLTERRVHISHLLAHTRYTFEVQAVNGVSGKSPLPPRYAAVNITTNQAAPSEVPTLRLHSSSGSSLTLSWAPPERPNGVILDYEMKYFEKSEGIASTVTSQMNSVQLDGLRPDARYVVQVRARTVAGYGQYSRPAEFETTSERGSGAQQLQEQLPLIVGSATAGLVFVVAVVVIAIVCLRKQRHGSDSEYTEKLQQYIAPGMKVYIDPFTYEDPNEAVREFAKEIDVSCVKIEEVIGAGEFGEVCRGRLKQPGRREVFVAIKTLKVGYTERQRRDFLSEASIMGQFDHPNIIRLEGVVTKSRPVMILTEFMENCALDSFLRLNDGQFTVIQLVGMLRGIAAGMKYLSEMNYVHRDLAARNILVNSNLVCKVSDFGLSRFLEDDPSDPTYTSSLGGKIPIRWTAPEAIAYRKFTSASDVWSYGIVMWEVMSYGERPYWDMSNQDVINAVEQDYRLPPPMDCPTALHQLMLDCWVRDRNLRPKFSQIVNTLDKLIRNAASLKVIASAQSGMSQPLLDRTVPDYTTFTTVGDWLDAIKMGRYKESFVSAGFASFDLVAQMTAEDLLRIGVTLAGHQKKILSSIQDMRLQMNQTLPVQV
Sequence of Phosphatidylinositol 4-phosphate 3-kinase C2 domain-containing subunit beta (Homo sapiens) (O00750 whole entry, the tested form may be a part): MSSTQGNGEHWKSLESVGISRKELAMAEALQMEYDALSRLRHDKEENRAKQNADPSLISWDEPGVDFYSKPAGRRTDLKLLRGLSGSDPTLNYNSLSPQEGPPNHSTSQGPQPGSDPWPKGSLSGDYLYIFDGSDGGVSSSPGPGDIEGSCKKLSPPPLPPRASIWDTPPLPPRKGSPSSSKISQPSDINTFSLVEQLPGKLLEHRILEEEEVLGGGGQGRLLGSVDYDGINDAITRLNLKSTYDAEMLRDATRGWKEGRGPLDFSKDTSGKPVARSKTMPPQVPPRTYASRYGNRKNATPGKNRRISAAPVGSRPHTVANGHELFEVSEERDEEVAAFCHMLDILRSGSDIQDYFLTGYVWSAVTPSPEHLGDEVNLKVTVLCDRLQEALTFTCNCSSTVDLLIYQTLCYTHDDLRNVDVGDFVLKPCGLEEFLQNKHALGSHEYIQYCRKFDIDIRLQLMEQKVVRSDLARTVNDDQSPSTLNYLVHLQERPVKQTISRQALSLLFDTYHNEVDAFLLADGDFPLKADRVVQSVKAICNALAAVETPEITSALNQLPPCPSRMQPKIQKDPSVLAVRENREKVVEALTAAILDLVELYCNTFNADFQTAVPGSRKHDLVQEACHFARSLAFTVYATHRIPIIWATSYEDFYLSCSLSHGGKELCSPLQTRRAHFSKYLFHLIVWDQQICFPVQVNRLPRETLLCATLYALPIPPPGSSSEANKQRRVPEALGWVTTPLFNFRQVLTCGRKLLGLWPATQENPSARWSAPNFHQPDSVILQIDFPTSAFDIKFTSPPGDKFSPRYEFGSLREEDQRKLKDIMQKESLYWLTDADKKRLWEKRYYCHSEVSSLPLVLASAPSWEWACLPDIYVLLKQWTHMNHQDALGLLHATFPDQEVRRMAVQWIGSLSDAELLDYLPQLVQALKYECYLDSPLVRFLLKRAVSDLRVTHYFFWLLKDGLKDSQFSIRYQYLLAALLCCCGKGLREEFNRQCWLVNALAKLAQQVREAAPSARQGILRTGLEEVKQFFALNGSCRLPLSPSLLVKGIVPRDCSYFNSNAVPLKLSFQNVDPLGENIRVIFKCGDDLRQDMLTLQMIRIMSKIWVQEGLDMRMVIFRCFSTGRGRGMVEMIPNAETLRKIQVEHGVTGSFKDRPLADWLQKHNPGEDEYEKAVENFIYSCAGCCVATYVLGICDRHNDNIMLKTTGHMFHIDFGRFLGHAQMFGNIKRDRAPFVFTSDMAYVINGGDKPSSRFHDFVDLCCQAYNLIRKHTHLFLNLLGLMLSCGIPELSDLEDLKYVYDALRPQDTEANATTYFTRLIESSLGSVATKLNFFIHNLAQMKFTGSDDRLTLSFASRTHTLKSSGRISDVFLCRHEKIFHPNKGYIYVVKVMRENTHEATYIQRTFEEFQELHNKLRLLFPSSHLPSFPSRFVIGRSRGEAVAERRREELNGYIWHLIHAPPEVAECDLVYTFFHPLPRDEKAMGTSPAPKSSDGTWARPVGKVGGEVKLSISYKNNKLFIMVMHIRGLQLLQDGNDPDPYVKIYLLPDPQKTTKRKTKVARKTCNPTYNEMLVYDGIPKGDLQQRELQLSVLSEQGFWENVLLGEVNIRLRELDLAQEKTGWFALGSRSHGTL
Sequence of Ribosomal protein S6 kinase alpha-1 (Homo sapiens) (Q15418 whole entry, the tested form may be a part): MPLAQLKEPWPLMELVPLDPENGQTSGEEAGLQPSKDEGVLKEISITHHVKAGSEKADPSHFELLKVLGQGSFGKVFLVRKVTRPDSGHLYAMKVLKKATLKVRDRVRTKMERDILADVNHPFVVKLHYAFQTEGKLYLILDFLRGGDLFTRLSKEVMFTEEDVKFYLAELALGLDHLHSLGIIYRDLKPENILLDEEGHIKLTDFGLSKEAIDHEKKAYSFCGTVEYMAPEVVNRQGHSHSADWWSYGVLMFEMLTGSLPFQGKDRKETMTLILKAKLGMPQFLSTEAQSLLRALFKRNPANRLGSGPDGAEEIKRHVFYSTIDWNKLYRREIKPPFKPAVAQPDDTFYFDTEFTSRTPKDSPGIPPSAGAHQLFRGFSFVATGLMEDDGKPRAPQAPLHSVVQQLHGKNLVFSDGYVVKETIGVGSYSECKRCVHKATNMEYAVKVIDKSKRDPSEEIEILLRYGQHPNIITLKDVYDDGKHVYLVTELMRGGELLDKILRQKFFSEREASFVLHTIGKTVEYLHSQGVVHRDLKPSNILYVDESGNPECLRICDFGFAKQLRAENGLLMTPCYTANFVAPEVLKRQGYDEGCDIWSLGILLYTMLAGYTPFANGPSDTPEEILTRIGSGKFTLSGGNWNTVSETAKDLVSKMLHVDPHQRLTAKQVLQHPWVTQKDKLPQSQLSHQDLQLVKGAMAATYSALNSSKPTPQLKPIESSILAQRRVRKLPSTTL
Sequence of Serine/threonine-protein kinase PLK1 (Homo sapiens) (P53350 whole entry, the tested form may be a part): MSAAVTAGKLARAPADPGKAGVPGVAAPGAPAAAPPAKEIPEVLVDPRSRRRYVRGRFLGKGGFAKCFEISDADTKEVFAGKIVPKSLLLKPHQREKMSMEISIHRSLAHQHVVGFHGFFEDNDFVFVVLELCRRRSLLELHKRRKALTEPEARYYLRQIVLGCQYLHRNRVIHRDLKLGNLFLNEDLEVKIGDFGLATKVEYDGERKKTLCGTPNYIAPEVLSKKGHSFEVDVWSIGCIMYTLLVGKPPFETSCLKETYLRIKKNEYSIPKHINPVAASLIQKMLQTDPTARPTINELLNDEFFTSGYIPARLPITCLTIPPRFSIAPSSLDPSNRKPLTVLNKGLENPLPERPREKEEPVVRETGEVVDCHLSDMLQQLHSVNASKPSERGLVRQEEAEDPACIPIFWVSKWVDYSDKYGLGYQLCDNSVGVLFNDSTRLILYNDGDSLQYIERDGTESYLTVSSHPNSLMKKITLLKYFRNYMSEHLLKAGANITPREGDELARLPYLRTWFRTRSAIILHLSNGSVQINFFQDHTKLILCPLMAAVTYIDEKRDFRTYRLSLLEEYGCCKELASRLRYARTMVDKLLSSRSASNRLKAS
Sequence of Protein kinase C zeta type (Homo sapiens) (Q05513 whole entry, the tested form may be a part): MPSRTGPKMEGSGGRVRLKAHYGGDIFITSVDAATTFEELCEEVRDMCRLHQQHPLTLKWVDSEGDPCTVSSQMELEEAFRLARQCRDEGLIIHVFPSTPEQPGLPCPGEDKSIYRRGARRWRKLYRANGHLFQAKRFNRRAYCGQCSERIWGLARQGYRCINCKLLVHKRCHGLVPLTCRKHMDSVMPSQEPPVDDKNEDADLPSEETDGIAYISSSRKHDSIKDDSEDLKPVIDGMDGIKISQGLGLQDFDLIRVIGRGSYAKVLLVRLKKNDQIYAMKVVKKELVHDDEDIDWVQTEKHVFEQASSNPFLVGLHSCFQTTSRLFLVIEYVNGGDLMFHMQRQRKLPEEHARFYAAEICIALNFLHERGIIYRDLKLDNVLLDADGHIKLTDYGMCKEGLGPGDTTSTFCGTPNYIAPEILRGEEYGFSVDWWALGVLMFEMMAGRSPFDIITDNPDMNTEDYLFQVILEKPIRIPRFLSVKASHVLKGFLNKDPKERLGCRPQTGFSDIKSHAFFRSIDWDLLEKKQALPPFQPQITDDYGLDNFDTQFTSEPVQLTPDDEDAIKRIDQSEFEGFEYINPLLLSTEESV
Sequence of Aurora kinase B (Homo sapiens) (Q96GD4 whole entry, the tested form may be a part): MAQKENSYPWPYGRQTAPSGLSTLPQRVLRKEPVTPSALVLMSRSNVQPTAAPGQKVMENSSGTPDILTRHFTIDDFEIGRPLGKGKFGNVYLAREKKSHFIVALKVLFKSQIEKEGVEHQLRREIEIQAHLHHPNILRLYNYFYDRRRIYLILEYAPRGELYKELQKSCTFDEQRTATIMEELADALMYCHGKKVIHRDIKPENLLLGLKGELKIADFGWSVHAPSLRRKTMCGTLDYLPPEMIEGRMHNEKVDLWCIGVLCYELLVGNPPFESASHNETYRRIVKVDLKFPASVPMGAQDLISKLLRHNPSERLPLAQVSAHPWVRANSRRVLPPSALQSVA

As to `COc1ccc(-c2ccc3c(N4CCOCC4)nc(N4C[C@@H](C)O[C@@H](C)C4)nc3n2)cc1CO` [Ku-0063794], the Activity in [1] worked out at 86%; in assay [2] it was 100%; in [3], 96%; in assay [4] it was 72%; in [5], 87%; in assay [6], 76%. The Activity in assay [7] turned out to be 100%; in [8] it was 78%; in [9] it was 89%; in assay [10], 100%; in [11], 126%; in assay [12] it was 82%. The inhibition entry in the assay on MEF is “Active”. In assay [13], the inhibition result was “inactive”. In addition, the inhibition entry on mTORC2 (Homo sapiens) and at mTORC1 (Homo sapiens) was “Dose-Dependent Effect” each time.
